Source: PubChem (several laboratories)
Compounds with a hit are over-represented: about 1.4% of the library has one in this group of screens.
NR1D1 modulator: modulators of Rev-erb alpha DNA binding, primary screen, biochemical, FITC-DNA, fluorescence polarization, uHTS; activity, % at 10 µM; actives 0.79% (n = 370,000); Rev-erbα–FITC-DNA binding, 90 min; Nuclear receptor subfamily 1 group D member 1 (Homo sapiens), P20393;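 active = activity above about 14%, limit read from the data; passing the limit was not always enough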;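 also: 0% = DMSO wells with 35 nM protein and 100% = DMSO wells with 750 nM protein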
Target sequence (P20393 whole entry, looked up): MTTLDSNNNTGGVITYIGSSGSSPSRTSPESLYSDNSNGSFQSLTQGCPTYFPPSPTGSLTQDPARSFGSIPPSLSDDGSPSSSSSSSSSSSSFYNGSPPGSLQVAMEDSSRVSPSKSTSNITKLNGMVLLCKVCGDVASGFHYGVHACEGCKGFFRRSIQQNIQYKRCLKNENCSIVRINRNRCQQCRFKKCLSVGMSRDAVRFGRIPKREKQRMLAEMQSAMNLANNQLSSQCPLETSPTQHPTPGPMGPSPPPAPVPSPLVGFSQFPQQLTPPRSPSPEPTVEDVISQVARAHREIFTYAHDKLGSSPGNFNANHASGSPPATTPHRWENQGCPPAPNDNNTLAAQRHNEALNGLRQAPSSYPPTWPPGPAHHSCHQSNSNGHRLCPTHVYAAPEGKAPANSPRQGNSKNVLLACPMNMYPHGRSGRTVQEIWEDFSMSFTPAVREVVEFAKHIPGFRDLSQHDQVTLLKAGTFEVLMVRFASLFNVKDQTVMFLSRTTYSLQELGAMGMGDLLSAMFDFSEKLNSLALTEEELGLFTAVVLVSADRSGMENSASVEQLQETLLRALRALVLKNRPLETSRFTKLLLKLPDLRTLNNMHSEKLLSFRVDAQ
NR2E3 ag-1: inhibitors of NR2E3-RetCOR corepressor binding, primary screen, NR2E3 agonist project, biochemical, TR-FRET, GST-NR2E3, biotin-RetCOR. Photoreceptor-specific nuclear receptor (Homo sapiens), Q9Y5X4. 1536-well. inhibition of corepressor binding, % at 4.78 µM. actives 0.12% (n = 320,000);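 active = percent inhibition above the cutoff of mean plus 3 SD of all tested compounds, set per screening campaign, cut at about 20% in these data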;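 also: 0% = DMSO wells and 100% = biotin wells as full block of FRET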
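system = GST-tagged NR2E3 plus biotinylated RetCOR corepressor | input = 1.35 nM GST-NR2E3 | also added = 7 nM biotin-RetCOR | schedule = 5 h incubation at 4 °C | measured by = TR-FRET with europium anti-GST and streptavidin-D2, 340 nm excitation | read-out = percent loss of FRET ratio relative to control wells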
NR2E3 ag-2: NR2E3 agonists in two-hybrid cells, primary screen, cell-based, luminescence, CHO-S, Gal4-NCOR/VP16-NR2E3; Photoreceptor-specific nuclear receptor (Homo sapiens), Q9Y5X4; luciferase; inhibition of corepressor binding, % at 3.98 µM; actives 0.35% (n = 360,000); AID 602229, 2012;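 active = inhibition above the mean of all tested compounds plus 3 SD, cut at about 70% in these data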;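 also: 0% = DMSO with NR2E3 transfected cells and 100% = cells lacking NR2E3 construct; higher means lower luciferase signal from less NR2E3 corepressor binding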
PG9 Ab binder: binders of HIV-1 gp120 antibody PG9, primary screen, biochemical, TR-FRET; HIV-1 gp120 / PG9 antibody interaction; actives 0.43% (n = 360,000); AID 624416, 2012; TR-FRET gp120-PG9 antibody binding; inhibition, % at 6.7 µM; in the data active = inhibition above about 8.5%
PG9 bind confirm: binders of anti-gp120 antibody PG9, confirmation, biochemical, TR-FRET. actives 90% (n = 1,500). AID 651571, 2012. shares compounds with PG9 Ab binder. TR-FRET PG9 antibody binding. inhibition, % at 6.7 µM; in the data active = inhibition above about 9%
PGV04 counter: binders of control antibody PGV04, counter-screen for PG9 antibody binder project, biochemical, TR-FRET, distinct HIV envelope site | shares compounds with PG9 Ab binder | TR-FRET PGV04 antibody-gp120 binding | inhibition, % at 6.7 µM | actives 95% (n = 1,500) | AID 651604, 2012; in the data active = inhibition above about 9.5%
PG9 binder DR: small-molecule binders of antibody PG9, dose response, biochemical, TR-FRET, HIV-1 gp120 antibody | 95 tested, under 10 active | IC50, µM | shares compounds with PG9 Ab binder | TR-FRET PG9 antibody-gp120 binding inhibition; in the data active = IC50 below about 10 µM
PGV04 binding DR: binders of control antibody PGV04, dose response, counter-screen for PG9 antibody binder project, biochemical, TR-FRET, distinct HIV envelope site; TR-FRET binding to control antibody PGV04; AID 651937, 2012; IC50, µM; actives 20% (n = 95); shares compounds with PG9 Ab binder
PG126 DR counter: binders of control antibody PG126, dose response, counter-screen for PG9 antibody binder project, biochemical, TR-FRET, distinct HIV envelope site. shares compounds with PG9 Ab binder. TR-FRET binding to antibody PG126, counterscreen. IC50, µM. actives 20% (n = 95)
Active calls of the source: *; i = inactive; / = not tested or not shown. Rule as the data show it, unless noted: active = IC50 below about 9 µM; inactive = the rest.

SMILES	NR1D1 modulator	NR2E3 ag-1	NR2E3 ag-2	PG9 Ab binder	PG9 bind confirm	PGV04 counter	others
O=[N+]([O-])c1ncccc1OCCOc1ccc(Cl)cc1Cl	-3	/	/	/	/	/
CCCCOc1ccc(C2C(C(=O)c3ccc(C)o3)=C(O)C(=O)N2CC2CCCO2)cc1 (stereo not drawn)	3	8	-1	26*	25*	30*
CCCCCCCCN1CCS(=O)(=O)N(Cc2ccc(C(F)(F)F)cc2)C(C(=O)OC)C1 (stereo not drawn)	-10	/	/	/	/	/
CCc1ccc(-c2cc(C(F)(F)F)n3nc(C(=O)Nc4c(C)nn(Cc5ccccc5C)c4C)cc3n2)s1	/	1	6	/	/	/
O=C(C1CCC1)N1CCc2cc(S(=O)(=O)Nc3ccc4c(c3)OCCO4)ccc21	2	1	41	1	/	/
Cc1ccc(CN2CCS(=O)(=O)CC2)cc1	0	0	-23	11*	6	13*
COc1cccc(-c2nnc3sc(-c4ccco4)nn23)c1	-2	2	-63	-1	/	/
CCCCc1nc2sc3c(SCC(=O)NCc4ccco4)ncnc3c2c2c1CCC2	6	7	-8	84*	87*	82*	PG9 binder DR=3.3*;PGV04 binding DR=1.5*;PG126 DR counter=1.7*
CCc1nnc(NC(=O)CSc2nnc(-c3ccccc3O)n2-c2ccc(C)cc2)s1	8	1	-5	11*	14*	22*
COC(=O)c1cc(-c2cccc(OC)c2)c2c(=O)[nH]c(=O)n(C)c2n1	8	-2	-30	8.8*	18*	24*
Nc1cc2sc(-c3ccc(C(=O)O)cc3)nc2cc1Cl	-9	7	-86	8.6*	12*	20*
Cc1cc(Br)cn2cc(C(=O)O)nc12	-1	6	-16	16*	21*	26*
COc1ccc(C(=O)COC(=O)CCN=C2NS(=O)(=O)c3ccccc32)c(OC)c1	2	-2	-32	17*	31*	45*
CC1(c2nc3ccccc3[nH]2)c2ccccc2C(=O)N1Cc1ccccc1 (stereo not drawn)	2	/	6	1	/	/
O=C(Nc1ccc(F)cc1)c1cc(-c2ccccn2)nc2c(Cl)cccc12	5	1	-14	18*	33*	69*
Cn1c(C(=O)N2CCN(c3nc4ccccc4s3)CC2)cc2sccc21	10	0	-16	14*	20*	31*
Cc1nn(C)c(C)c1NC(=O)CSc1nc(C2CC2)nc2c1cnn2-c1ccccc1	2	2	6	13*	43*	74*
COc1ccc(-c2noc(CCC(=O)NCC3CCCO3)n2)cc1OC (stereo not drawn)	0	-1	14	11*	4	7
COc1ccccc1CCn1cnc(-c2ccccc2)c1CC(C)C	5	/	/	0	/	/
COc1ccc(OC)c(NC(=O)CCNS(=O)(=O)c2ccc3c(c2)CC(C)N3C(C)=O)c1 (stereo not drawn)	0	/	-4	-2	/	/
COc1ccccc1C(=O)NCC(=O)OCc1nnc(-c2ccccc2)o1	-4	/	-10	0	/	/
Cc1cccc(C)c1-n1nnnc1C1(C)CCC(=O)N1Cc1ccco1 (stereo not drawn)	0	/	-28	0	/	/
CC(=O)c1ccc(NC(=O)CCc2nc3sc4c(c3c(=O)[nH]2)CCCC4)cc1	12	-14	10	11*	23*	33*
Cc1ccccc1Cn1cc(COC(=O)Nc2ccc(F)cc2)nn1	1	/	/	/	/	/
COc1ccc2cc(Br)ccc2c1CC(=O)NC(C)(C)C	5	13	6	13*	21*	25*
SMILES	NR1D1 modulator	NR2E3 ag-1	NR2E3 ag-2	PG9 Ab binder	PG9 bind confirm	PGV04 counter	others
COc1ccc(-c2noc(C3CCCN(C(=O)Nc4ccc(Cl)cc4)C3)n2)cc1 (stereo not drawn)	5	/	/	/	/	/
CCOc1ccc(-n2c(SCc3ccc(C#N)cc3)nnc2-c2ccco2)cc1	0	/	/	/	/	/
COc1ccccc1OCC(=O)NNC(=O)C1CCN(c2ncnc3sc(C)c(C)c23)CC1	2	0	-21	0	/	/
CCCCn1c(NC(=O)c2ccc(Br)o2)c(S(=O)(=O)c2ccccc2)c2nc3ccccc3nc21	-9	7	8	14*	18*	24*
N#Cc1c(-c2ccccc2)nc(SCc2cccc(Cl)c2)[nH]c1=O	-6	6	27	8.7*	14*	21*
N#Cc1cccc(Oc2ccc(-c3cnc4ccccc4n3)cc2)c1C#N	5	0	-1	0	/	/
COc1ccc(N=Cc2c(O)c3ccccc3oc2=O)cc1	3	-1	-31	32*	27*	39*
Cc1noc(C)c1C(=O)Nc1sc2c(c1C(N)=O)CCC2	6	0	9	12*	6	17*
Cc1cc2ccccc2nc1SCC(=O)NC1CCCC1	5	12	16	9.7*	15*	18*
CCC[C@H]1[C@@H](OC(=O)NCc2cccs2)CC[C@@]23CCCN2C(=O)CCC[C@@H]13	6	/	/	/	/	/
COc1ccc(C(=O)Nc2cc(-c3ccc(C)cc3)no2)cc1	-2	/	-26	14*	15*	18*
CC(=O)NCCC(=O)Nc1ccc(F)cc1C	5	-2	6	-2	/	/
O=C(CSc1nc2nc(-c3cccs3)cc(C(F)(F)F)c2c(=O)[nH]1)Nc1ccc(F)c(F)c1	-7	10	-13	17*	20*	28*
